# ChEMBL document CHEMBL4118027, “Preussilides A-F, Bicyclic Polyketides from the Endophytic Fungus Preussia similis with Antiproliferative Activity” (J Nat Prod, 2017)
# The source made the active and inactive calls. The rule behind the calls is not given here.
# What was measured:
# [1] = system: Sclerotinia sclerotiorum; assay: Antifungal activity against Sclerotinia sclerotiorum DSM 1946 at 20 ug/disk after 5 days by disk diffusion assay; type: functional, organism-based
# How it was run: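 Disk diffusion on YMG medium seeded with a mycelial suspension of the non-sporulating fungus; paper disks loaded with test material; inhibition zone diameter in mm read after 5 days.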
# [2] = system: Aspergillus fumigatus; assay: Antifungal activity against Aspergillus fumigatus DSM 819 by serial dilution method; type: functional
# [3] = system: Mucor hiemalis; assay: Antifungal activity against Mucor hiemalis DSM 2656 by serial dilution method; type: functional, organism-based
# [4] = system: MCF7; assay: Cytotoxicity against human MCF7 cells assessed as reduction in cell viability after 5 days by MTT assay; type: functional, cell-based; conditions: MCF7, 120 h
# How it was run: (§1)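 MTT viability assay run over 5 days on a panel of eight lines (L929, KB3.1, A431, A549, SKOV-3, PC-3, MCF-7, U2OS). IC50 values were derived.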
# [5] = system: KB 3-1; assay: Cytotoxicity against human KB3-1 cells assessed as reduction in cell viability after 5 days by MTT assay; type: functional, cell-based; conditions: KB 3-1, 120 h; how it was run: as §1
# [6] = system: Sclerotinia sclerotiorum; assay: Antifungal activity against Sclerotinia sclerotiorum DSM 1946 at 100 ug/disk after 5 days by disk diffusion assay; type: functional; conditions: DSM 1946, 120 h, read-out: IZ
# How it was run: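 Disk diffusion on YMG medium seeded with a mycelial suspension of the non-sporulating test fungus. Paper disks carried […] compound. Nystatin at 20 μg/disk was the positive control. Inhibition zone diameter (mm) was read after 5 days.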
# [7] = system: Micrococcus luteus; assay: Antibacterial activity against Micrococcus luteus DSM 1790 by serial dilution method; type: functional, organism-based
# [8] = system: U2OS; assay: Induction of morphological changes in human U2OS cells assessed as aberrantly sized cells with abnormal small nuclei formation at 0.5 ug/ml after 24 hrs by DAPI staining based immunofluorescence microscopic method; type: functional, cell-based
# How it was run: (§2)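 U2OS in DMEM (4.5 g/L glucose, 10% FBS), 37 °C, 7% CO2, seeded 3 × 10^4/well on fibronectin-coated coverslips and adhered 16 h. Treated 24 h at 0.25, 0.5, 2.5, 5 or 10 μg/mL (diluted from 1 mg/mL DMSO stock), DMSO control. Fixed in 4% PFA/PBS 20 min; anti-α-tubulin (DM1A), phalloidin-Alexa 488 and DNA stain; immunofluorescence imaging.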
# [9] = system: Lepidium sativum; assay: Phytotoxicity against Lepidium sativum assessed as inhibition of seedling germination at 100 ug/disk; type: functional, organism-based
# [10] = system: Mycolicibacterium smegmatis; assay: Antibacterial activity against Mycobacterium smegmatis ATCC 700084 by serial dilution method; type: functional, organism-based
# [11] = system: A-431; assay: Cytotoxicity against human A431 cells assessed as reduction in cell viability after 5 days by MTT assay; type: functional, cell-based; conditions: A-431, 120 h; how it was run: as §1
# [12] = system: Bacillus subtilis; assay: Antibacterial activity against Bacillus subtilis DSM 10 by serial dilution method; type: functional, organism-based
# [13] = system: A549; assay: Cytotoxicity against human A549 cells assessed as reduction in cell viability after 5 days by MTT assay; type: functional, cell-based; conditions: A549, 120 h; how it was run: as §1
# [14] = system: L929; assay: Cytotoxicity against mouse L929 cells assessed as reduction in cell viability after 5 days by MTT assay; type: functional, cell-based; conditions: L929, 120 h; how it was run: as §1
# [15] = system: Pseudomonas aeruginosa; assay: Antibacterial activity against Pseudomonas aeruginosa PA14 by serial dilution method; type: functional, organism-based
# [16] = system: Chromobacterium violaceum; assay: Antibacterial activity against Chromobacterium violaceum DSM 30191 by serial dilution method; type: functional, organism-based
# [17] = system: SK-OV-3; assay: Cytotoxicity against human SKOV3 cells assessed as reduction in cell viability after 5 days by MTT assay; type: functional, cell-based; conditions: SK-OV-3, 120 h; how it was run: as §1
# [18] = system: U2OS; assay: Cytotoxicity against human U2OS cells assessed as reduction in cell viability after 5 days by MTT assay; type: functional, cell-based; conditions: 120 h; how it was run: as §1
# [19] = system: L929; assay: Induction of nuclear fragmentation in mouse L929 cells at cytotoxic IC50 by DAPI staining based microscopic method; type: functional, cell-based
# [20] = system: Yamadazyma tenuis; assay: Antifungal activity against Candida tenuis MUCL 29892 by serial dilution method; type: functional, organism-based
# [21] = system: PC-3; assay: Cytotoxicity against human PC3 cells assessed as reduction in cell viability after 5 days by MTT assay; type: functional, cell-based; conditions: PC-3, 120 h; how it was run: as §1
# [22] = system: Setaria italica; assay: Phytotoxicity against Setaria italica assessed as inhibition of seedling germination at 100 ug/disk; type: functional, organism-based
# [23] = system: Caenorhabditis elegans; assay: Nematicidal activity against Caenorhabditis elegans up to 100 ug/ml; type: functional, organism-based
# [24] = system: Mucor plumbeus; assay: Antifungal activity against Mucor plumbeus MUCL 49355 by serial dilution method; type: functional
# [25] = system: Schizosaccharomyces pombe; assay: Antifungal activity against Schizosaccharomyces pombe DSM 70572 by serial dilution method; type: functional, organism-based
# [26] = system: Wickerhamomyces anomalus; assay: Antifungal activity against Pichia anomala DSM 6766 by serial dilution method; type: functional, organism-based
# [27] = system: U2OS; assay: Induction of morphological changes in human U2OS cells at 0.5 ug/ml after 24 hrs by DAPI staining based immunofluorescence microscopic method
# [28] = system: Rhodotorula glutinis; assay: Antifungal activity against Rhodotorula glutinis DSM 10134 by serial dilution method; type: functional, organism-based
# [29] = system: Staphylococcus aureus; assay: Antibacterial activity against Staphylococcus aureus DSM 346 by serial dilution method; type: functional, organism-based
# [30] = system: Candida albicans; assay: Antifungal activity against Candida albicans DSM 1665 by serial dilution method; type: functional, organism-based
# [31] = system: Escherichia coli; assay: Antibacterial activity against Escherichia coli DSM 498 by serial dilution method; type: functional, organism-based
# [32] = system: U2OS; assay: Cell cycle arrest in human U2OS cells assessed as accumulation at sub-G1 phase at 5 to 10 ug/ml after 18 hrs by propidium iodide staining based flow cytometry; type: functional
# How it was run: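 U2OS were seeded at 7 × 10^5/well in six-well plates and exposed to 5 or 10 μg/mL for 18 h after spreading, with untreated and DMSO mock controls. Cells were trypsinized, fixed in 2% PFA/PBS, then in ice-cold methanol 30 min. Staining: anti-tubulin/anti-lamin antibodies plus RNase A and propidium iodide. Flow cytometry assigned G1, S, G2-M and sub-G1 by DNA content.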
# [33] = system: U2OS; assay: Induction of morphological changes in human U2OS cells assessed as multipolar and duplicated spindle formation at 0.5 ug/ml after 24 hrs by DAPI staining based immunofluorescence microscopic method; type: functional, cell-based; how it was run: as §2
# [34] = system: U2OS; assay: Induction of apoptosis in human U2OS cells assessed as caspase-3/7 cleavage at 250 nM after 16 hrs by caspase-3/7 green reagent based flow cytometry (reference value: 8.04%); type: functional
Compound,Activity [3],IC50 [4] [µM],IC50 [5] [µM],Activity [7],Activity [9],Activity [10],IC50 [11] [µM],Activity [12],IC50 [13] [µM],IC50 [14] [µM],Activity [15],Activity [16],IC50 [17] [µM],IC50 [18] [µM],Activity [19],Activity [20],IC50 [21] [µM],Activity [22],Activity [23],Activity [25],further results
NYSTATIN,,,,,,,,,,,,,,,,,,,,,inhibition zone (IZ) [1]: 32 mm
C[C@@H]1C[C@@H]([C@H](O)CC2CC(=O)NC(=O)C2)C(=O)[C@@H](C)C1 [CYCLOHEXIMIDE],,,,,,,,,,,,,,,,,,,,,MIC [2]: 33.3 µg/mL
CC1=C(C[C@H](C)O)[C@H](/C=C(C)/C=C(C)/C=C/C(=O)O)[C@@H]2C(=C1)C[C@@H](C)C(=O)[C@H]2C,inactive,24.3,6,inactive,inactive,inactive,20.3,inactive,60.3,6.5,inactive,inactive,22.6,7.03,Active,inactive,47.7,inactive,inactive,inactive,zone of inhibition at 100 µg/disc [6]: 28 mm; Activity [8]: Active; MIC [24]: 150 µg/mL; Activity [26]: inactive; Activity [27]: Active; MIC [2]: 35.5 µg/mL; Activity [28]: inactive; Activity [29]: inactive; Activity [30]: inactive; Activity [31]: inactive; Activity [32]: Active; Activity [33]: Active
CC(=O)CC1=C(C)C=C2C[C@@H](C)[C@@H](O)[C@@H](C)[C@@H]2[C@H]1/C=C(C)/C=C(C)/C=C/C(=O)O,inactive,22.1,11.3,inactive,inactive,inactive,35.1,inactive,70.3,17.3,inactive,inactive,32.4,> 2510,Active,inactive,60.2,inactive,inactive,inactive,Activity [26]: inactive; Activity [28]: inactive; Activity [29]: inactive; Activity [30]: inactive; Activity [31]: inactive
COC(=O)/C=C/C(C)=C/C(C)=C/[C@H]1C(CC(C)=O)=C(C)C=C2C[C@@H](C)C(=O)[C@@H](C)[C@@H]21,inactive,> 2440,51.2,inactive,inactive,inactive,> 2440,inactive,> 2440,53.6,inactive,inactive,> 2440,22.2,Active,inactive,> 2440,inactive,inactive,inactive,Activity [26]: inactive; Activity [28]: inactive; Activity [29]: inactive; Activity [30]: inactive; Activity [31]: inactive
C/C(=C\c1csc(C)n1)[C@@H]1C[C@@H]2O[C@]2(C)CCC[C@H](C)[C@H](O)[C@@H](C)C(=O)C(C)(C)[C@@H](O)CC(=O)O1 [PATUPILONE],,0.00015,6.1e-05,,,,7.3e-05,,0.00015,0.0017,,,2.36e-05,0.000104,,,0.00025,,,,
CN[C@@H]1C[C@H]2O[C@@](C)([C@@H]1OC)n1c3ccccc3c3c4c(c5c6ccccc6n2c5c31)C(=O)NC4 [STAUROSPORINE],,,,,,,,,,,,,,,,,,,,,Activity [34]: 22.6%
COC(=O)/C=C/C(C)=C/C(C)=C/[C@H]1C(C[C@H](C)O)=C(C)C=C2C[C@@H](C)C(=O)[C@@H](C)[C@@H]21,inactive,55.8,23,inactive,inactive,inactive,55.8,inactive,41.2,80,inactive,inactive,29.1,> 2430,Active,inactive,41.2,inactive,inactive,inactive,Activity [26]: inactive; Activity [28]: inactive; Activity [29]: inactive; Activity [30]: inactive; Activity [31]: inactive
CC(=O)CC1=C(C)C=C2C[C@@H](C)C(=O)[C@@H](C)[C@@H]2[C@H]1/C=C(C)/C=C(C)\C=C\C(=O)O,inactive,15.4,17.4,inactive,inactive,inactive,17.9,inactive,47.9,24.7,inactive,inactive,20.2,> 2520,Active,inactive,45.4,inactive,inactive,inactive,Activity [26]: inactive; Activity [28]: inactive; Activity [29]: inactive; Activity [30]: inactive; Activity [31]: inactive
